Data as given in ChEMBL document CHEMBL1142960, “Synthesis and structure-activity relationships for 2,4-dinitrobenzamide-5-mustards as prodrugs for the Escherichia coli nfsB nitroreductase in gene therapy” (J Med Chem, 2007).
In brackets after ≈: the same amount, converted by molar mass.

Experiments:
[1] = Antiproliferative activity against human Skov3 NTRneo cells after 18 hrs; assay type: functional, cell-based; conditions: SK-OV-3, 18 h
EMT6 [2] = experiment: Selectivity ratio of IC50 for EMT6 NTR-ve cells to IC50 forEMT6 NTRpuro cells; assay type: functional, Mus musculus
[3] = Partition coefficient at pH 7.4 by shake-flask method; assay type: physicochemical; conditions: octanol/water
Outline: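 Octanol-water partition coefficient by shake-flask at pH 7.4, reported with SEM.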

EMT6 [4] = experiment: Antiproliferative activity against mouse wild type EMT6 NTR-ve cells after 18 hrs; assay type: functional, cell-based; conditions: EMT6, 18 h
WiDr [5] = experiment: Selectivity ratio of IC50 for WiDr NTR-ve cells to IC50 for WiDr NTRneo cells; assay type: functional, Homo sapiens
V79 [6] = experiment: Antiproliferative activity against chinese hamster V79 NTRpuro cells after 18 hrs; assay type: functional, cell-based; conditions: Cricetulus griseus, V79, 18 h
[7] = Toxicity in ip dosed CD1 nude mouse in DMSO; assay type: organism-based; conditions: in vivo
Outline: (§1)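 Maximum tolerated dose (MTD) determined in CD-1 nude mice after a single i.p. injection of prodrug, given in the vehicle named in each line.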

[8] = Selectivity ratio of IC50 for Skov3 NTR-ve cells to IC50 for Skov3 NTRneo cells; assay type: functional, Homo sapiens
[9] = Antiproliferative activity against human wild type Skov3 NTR-ve cells after 18 hrs; assay type: functional, cell-based
EMT6 [10] = experiment: Antiproliferative activity against mouse EMT6 NTRpuro cells after 18 hrs; assay type: functional, cell-based; conditions: EMT6, 18 h
V79 [11] = experiment: Clonogenic survival of 97% V79 NTRoua cells in co-cultures with 3% V79 NTRpuro cells after 5 hrs by MCL assay; assay type: functional, Cricetulus griseus
Outline: (§2)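 Multicellular layer cocultures of 3% V79-NTRpuro activators and 97% V79oua NTR-ve targets (ouabain-resistant), exposed to prodrug for 5 h. MCLs were then trypsin-dissociated and plated in ouabain or puromycin selective media for clonogenic survival. C10 (10% survival) interpolated for activators and targets; AC/TC ratio derived. Mean with SEM or range over independent experiments.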

EMT6 [12] = experiment: Antitumor activity against mixed mouse EMT6/EMT6 NTRpuro cells injected in CD1 nude mouse assessed as cell kill at 237 umol/kg, ip in DMSO after 18 hrs; assay type: functional
V79 [13] = experiment: Selectivity ratio of IC50 for V79 NTR-ve cells to IC50 for V79 NTRpuro cells; assay type: functional, Cricetulus griseus
WiDr [14] = experiment: Antiproliferative activity against human wild type WiDr NTR-ve cells after 18 hrs; assay type: functional, cell-based
[15] = Stability in alpha MEM at 37 degC after 24 hrs; assay type: physicochemical; conditions: read-out: Stability
Outline: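 Percent parent compound remaining, by HPLC, after holding in α-MEM with 5% fetal calf serum at 37 °C for 24 h.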

V79 [16] = experiment: Antiproliferative activity against chinese hamster wild-type V79 NTR-ve cells after 18 hrs; assay type: functional, cell-based; conditions: Cricetulus griseus, V79, 18 h
WiDr [17] = experiment: Antiproliferative activity against human WiDr NTRneo cells after 18 hrs; assay type: functional, cell-based
[18] = Solubility in alpha MEM; assay type: physicochemical
Outline: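 Solubility (mM) in α-MEM with 5% fetal calf serum at ambient temperature, measured by HPLC.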

V79 [19] = experiment: Clonogenic survival of 3% V79 NTRpuro cells in co-cultures with 97% V79 NTRoua after 5 hrs by MCL assay; assay type: functional, Cricetulus griseus; outline: as §2
V79 [20] = experiment: Clonogenic survival of V79 NTRoua cells after 5 hrs by MCL assay; assay type: functional, Cricetulus griseus
EMT6 [21] = experiment: Antitumor activity against mixed mouse EMT6/EMT6 NTRpuro cells injected in CD1 nude mouse assessed as cell kill at 178 umol/kg, ip in DMSO/PEG after 18 hrs; assay type: functional
[22] = Toxicity in ip dosed CD1 nude mouse in DMSO/PEG; assay type: organism-based; conditions: in vivo; outline: as §1
EMT6 [23] = experiment: Antitumor activity against mixed mouse EMT6/EMT6 NTRpuro cells injected in CD1 nude mouse assessed as cell kill at 237 umol/kg, ip in DMSO/PEG after 18 hrs; assay type: functional
WiDr [24] = experiment: Antitumor activity against human 100% WiDr NTRneo tumor cells injected in CD1 nude mouse assessed as growth delay at 237 umol/kg, ip in DMSO/PEG; assay type: functional
Outline: (§3)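 WiDr-NTRneo tumours (100% NTR+ve, or 1:9 NTR+ve:NTR-ve mixtures) in CD-1 nude mice, given a single i.p. dose at MTD. Read-out is median growth delay to 15 mm mean diameter, plus tumours not palpable 100 days after treatment. Aziridine given at 200 µmol/kg as positive control in every experiment.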

WiDr [25] = experiment: Antitumor activity against human 100% WiDr NTRneo tumor cells injected in CD1 nude mouse assessed as growth delay at 562 umol/kg, ip in DMSO/PEG; assay type: functional; outline: as §3
EMT6 [26] = experiment: Antitumor activity against mixed mouse EMT6/EMT6 NTRpuro cells injected in CD1 nude mouse assessed as cell kill at 562 umol/kg, ip in DMSO/PEG after 18 hrs; assay type: functional
WiDr [27] = experiment: Antitumor activity against human 10% WiDr NTRneo/ 90% WiDr tumor cells injected in CD1 nude mouse assessed as growth delay at >1330 umol/kg, ip in DMSO; assay type: functional; outline: as §3
WiDr [28] = experiment: Antitumor activity against human 100% WiDr NTRneo tumor cells injected in CD1 nude mouse assessed as growth delay at >1330 umol/kg, ip in DMSO; assay type: functional; outline: as §3
EMT6 [29] = experiment: Antitumor activity against mixed mouse EMT6/EMT6 NTRpuro cells injected in CD1 nude mouse assessed as cell kill at 560 umol/kg, ip in DMA/PEG after 18 hrs; assay type: functional
WiDr [30] = experiment: Antitumor activity against human 100% WiDr NTRneo tumor cells injected in CD1 nude mouse assessed as growth delay at 560 umol/kg, ip in DMA/PEG; assay type: functional; outline: as §3
[31] = Toxicity in ip dosed CD1 nude mouse in DMA/PEG; assay type: organism-based; conditions: in vivo; outline: as §1
EMT6 [32] = experiment: Antitumor activity against mixed mouse EMT6/EMT6 NTRpuro cells injected in CD1 nude mouse assessed as cell kill at 1330 umol/kg, ip in DMSO/PEG after 18 hrs; assay type: functional
WiDr [33] = experiment: Antitumor activity against mixed human 10% WiDr NTRneo/ 90% WiDr tumor cells injected in CD1 nude mouse assessed as growth delay at 1330 umol/kg, ip in DMSO/PEG; assay type: functional; outline: as §3
[34] = Toxicity in ip dosed CD1 nude mouse in sodium acetate; assay type: organism-based; conditions: in vivo; outline: as §1
WiDr [35] = experiment: Antitumor activity against human 100% WiDr NTRneo tumor cells injected in CD1 nude mouse assessed as growth delay at 300 umol/kg, ip in acetate; assay type: functional; outline: as §3
EMT6 [36] = experiment: Antitumor activity against mixed mouse EMT6/EMT6 NTRpuro cells injected in CD1 nude mouse assessed as cell kill at 300 umol/kg, ip in acetate after 18 hrs; assay type: functional

Compound | IC50 [1] | Ratio IC50 (EMT6 [2]) | logD [3] | IC50 (EMT6 [4]) | Ratio IC50 (WiDr [5]) | IC50 (V79 [6]) | Ratio IC50 [8] | IC50 [9] | IC50 (EMT6 [10]) | Activity (V79 [11]) | Ratio IC50 (V79 [13]) | IC50 (WiDr [14]) | remaining at 24 h [15] | IC50 (V79 [16]) | IC50 (WiDr [17]) | solubility [18] | Activity (V79 [19]) | Activity (V79 [20]) | MTD [22] | also measured
NC(=O)c1cc(N(CCCl)CCBr)c([N+](=O)[O-])cc1[N+](=O)[O-] | 0.84 µM | 2190 | 1.61 | 150 µM | 236 | 0.59 µM | 280 | 226 µM | 0.1 µM | 8.2 µM | 237 | 150 µM | 62% | 139 µM | 0.69 µM | 630 µM (≈ 249 µg/mL) | 3.4 µM | >300 µM | – | MTD [7]: 237 µmol/kg; LCK (EMT6 [12]): >3.02
O=C(NCCCO)c1cc(N(CCCl)CCCl)c([N+](=O)[O-])cc1[N+](=O)[O-] | 6.5 µM | 477 | 1.49 | 422 µM | 51 | 7.7 µM | 146 | 948 µM | 1.02 µM | 150 µM | 77 | 518 µM | 108% | 555 µM | 10 µM | 4100 µM (≈ 1680 µg/mL) | 95 µM | 3300 µM | 178 µmol/kg | LCK (EMT6 [21]): 0.44
O=C(NCC(O)CO)c1cc(N(CCI)CCI)c([N+](=O)[O-])cc1[N+](=O)[O-] (configuration not stated) | 0.56 µM | 482 | 1.79 | 58 µM | 90 | 1 µM | 172 | 97 µM | 0.12 µM | 54 µM | 100 | 64 µM | 90% | 114 µM | 0.82 µM | 960 µM (≈ 584 µg/mL) | 12.5 µM | 245 µM | 237 µmol/kg | LCK (EMT6 [23]): 0.54; Activity (WiDr [24]): 37 days
NC(=O)c1cc(N(CCBr)CCBr)c([N+](=O)[O-])cc1[N+](=O)[O-] | 0.33 µM | 1110 | 1.97 | 48 µM | 174 | 0.18 µM | 211 | 58 µM | 0.04 µM | 4.6 µM | 302 | 40 µM | 98% | 43 µM | 0.22 µM | – | 3.3 µM | >50 µM | > 1330 µmol/kg | Activity (WiDr [25]): >84 days; LCK (EMT6 [26]): 4.17; MTD [7]: > 1330 µmol/kg; Activity (WiDr [27]): 20 days; Activity (WiDr [28]): >84 days
O=C(NCC(O)CO)c1cc(N(CCCl)CCCl)c([N+](=O)[O-])cc1[N+](=O)[O-] (configuration not stated) | 5.1 µM | 803 | 0.93 | 839 µM | 79 | 10 µM | 327 | 1710 µM | 1.14 µM | 510 µM | 135 | 984 µM | 100% | 1160 µM | 14 µM | 2900 µM (≈ 1230 µg/mL) | 95 µM | 3500 µM | – | LCK (EMT6 [29]): 1.49; Activity (WiDr [30]): 75 days; MTD [31]: 560 µmol/kg
O=C(NCC(O)CO)c1cc(N(CCBr)CCBr)c([N+](=O)[O-])cc1[N+](=O)[O-] (configuration not stated) | 0.28 µM | 1670 | 1.25 | 132 µM | 313 | 0.34 µM | 1050 | 283 µM | 0.08 µM | 98 µM | 828 | 166 µM | 102% | 275 µM | 0.63 µM | 1700 µM (≈ 874 µg/mL) | 18 µM | 675 µM | 1330 µmol/kg | LCK (EMT6 [32]): >3.36; Activity (WiDr [33]): 22 days
O=C(NCCN1CCOCC1)c1cc(N(CCCl)CCCl)c([N+](=O)[O-])cc1[N+](=O)[O-] | 82 µM | 8.9 | 1.6 | 242 µM | 1.7 | 130 µM | 5 | 383 µM | 30 µM | 3000 µM | 1.6 | 243 µM | 100% | 201 µM | 149 µM | 5200 µM (≈ 2410 µg/mL) | 1500 µM | 3500 µM | – | MTD [34]: 300 µmol/kg; Activity (WiDr [35]): 27 days; LCK (EMT6 [36]): 0.07
